Measurements published in article PMC2882558 (Biopolymers, 2010).
Like-named read-outs stand apart in the source and are kept apart here. Blank lines part the entries; values can stand above or below the molecule they belong to. Square brackets hold non-standard residues; d marks the D form. Ends that are not written are not given here. Peptide text beside a SMILES is read from it. Nle = CCCC[C@H](N)C(=O)O

Experiments:
[1] = Solubility in NMR phosphate buffer; type: physicochemical; details: KH2PO4/Na2HPO4 buffer, pH 6.8 (NMR samples)
[2] = test system: 20S proteasome; test: Peptidase activities of 20S proteasome; type: biochemical, human; details: single peptides; not shown
Method in brief: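 Human erythrocyte 20S CP, latent or 0.005% SDS-activated, 3 nM final; 50 mM Tris/HCl pH 8.0, DMSO ≤3% final. Test peptide preincubated 10 min at room temperature, then substrate added at 50 or 100 μM final: Suc-LLVY-MCA (ChT-L), Boc-LRR-MCA (T-L), Z-LLE-βNA (PGPH). Emission 460 nm every 2 min, ≤60 min, 37°C; nmol product/mg CP/s; ≥3 repeats across proteasome batches.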

[3] = test system: 20S proteasome activated with 0.005% SDS, ChT-L activity; test: ChT-L peptidase activity of SDS-activated 20S proteasome; type: biochemical, human; details: 100% = DMSO solvent control
[4] = test system: 20S proteasome (CP) with PA28αβ activator; type: biochemical, human
Method in brief: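 Human erythrocyte 20S CP (3 nM final) in 50 mM Tris/HCl pH 8.0 was pretreated with DMSO (≤3% final) or peptide, then mixed with purified human PA28αβ at set molar ratios. After 5 min preincubation, SucLLVY-MCA (50 or 100 μM final) was added. AMC fluorescence at 460 nm was read every 2 min for up to 60 min at 37°C. Activity was expressed as nmol AMC/mg CP/s, with ≥3 repeats using different proteasome batches.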

- Effect on any of the peptidase activities of 20S proteasome [2]: did not substantially affect
Molecule: IPKIEDGNDFGV

- % of Ch-L activity, SDS-activated proteasome ([3]; 1 mM peptide): 107%
- % of Ch-L activity, SDS-activated proteasome ([3]; 2 mM peptide): 115%
- % of Ch-L activity, SDS-activated proteasome ([3]; 5 mM peptide): 108%
- % of Ch-L activity, SDS-activated proteasome ([3]; 10 mM peptide): 106%
Molecule: CCCC[C@H](NC(=O)CNC(=O)[C@H](CCCCN)NC(=O)[C@@H](NC(=O)[C@H](CCC(=O)O)NC(=O)CNC(=O)[C@H](CCCNC(=N)N)NC(=O)[C@@H]1CCCN1C(=O)[C@H](CCCCN)NC(=O)[C@@H](N)CCCCN)[C@@H](C)O)C(=O)N[C@H](C(=O)N[C@@H](Cc1ccc(O)cc1)C(N)=O)[C@@H](C)CC [KKP] (H-KKPRGETKG[Nle]IY-NH2)

- Activation of CP by PA28αβ (fold) ([4]; CP:PA28αβ molar ratio 1:1): approximately 2,5 x
- Activation of CP by PA28αβ (fold) ([4]; CP:PA28αβ molar ratio 1:2): ~5 x
- Activation of CP by PA28αβ (fold) ([4]; CP:PA28αβ molar ratio 1:4): ~8 x
Molecule: PA28αβ: purified human PA28αβ proteasome activator (BioMol Inc.)

Second part, the molecule before the results:

Molecule: RKKRRQRRQDPI-NH2 [Tat2]
- Solubility in buffer [1]: not fully soluble

Molecule: IPRIEDGNNFGV
- Effect on any of the peptidase activities of 20S proteasome [2]: did not substantially affect

Molecule: N=C(N)NCCC[C@H](NC(=O)CN)C(=O)N[C@@H](CCCCN)C(=O)N[C@@H](CCCCN)C(=O)N[C@@H](CCCNC(=N)N)C(=O)N[C@@H](CCCNC(=N)N)C(=O)N[C@@H](CCC(N)=O)C(=O)N[C@@H](CCCNC(=N)N)C(=O)N[C@@H](CCCNC(=N)N)C(=O)N[C@@H](CCCNC(=N)N)C(=O)N1CCC[C@H]1C(=O)N[C@@H](CO)C(N)=O [Tat1]
- Solubility in buffer [1]: not fully soluble
